Assay results from different studies.
FLT3 F691L/ITD: Receptor-type tyrosine-protein kinase FLT3 (FLT3, Homo sapiens, UniProt P36888, F691L/ITD)
FLT3 R834Q: Receptor-type tyrosine-protein kinase FLT3 (FLT3, Homo sapiens, UniProt P36888, R834Q)
FLT3 N841I: Receptor-type tyrosine-protein kinase FLT3 (FLT3, Homo sapiens, UniProt P36888, N841I)
FLT3: Receptor-type tyrosine-protein kinase FLT3 (FLT3, Homo sapiens, UniProt P36888)
FLT3 autoinhibited: Receptor-type tyrosine-protein kinase FLT3, autoinhibited (FLT3, Homo sapiens, UniProt P36888)
FLT3 D835V: Receptor-type tyrosine-protein kinase FLT3 (FLT3, Homo sapiens, UniProt P36888, D835V)
FLT3 K663Q: Receptor-type tyrosine-protein kinase FLT3 (FLT3, Homo sapiens, UniProt P36888, K663Q)
FLT3 ITD: Receptor-type tyrosine-protein kinase FLT3 (FLT3, Homo sapiens, UniProt P36888, ITD)
FLT3 D835H: Receptor-type tyrosine-protein kinase FLT3 (FLT3, Homo sapiens, UniProt P36888, D835H)
FLT3 D835Y: Receptor-type tyrosine-protein kinase FLT3 (FLT3, Homo sapiens, UniProt P36888, D835Y)

SMILES	target	effect on	technique	tested at	remaining binding [%]
C[C@H](c1ccnc(Nc2nc3ccc(-c4cc(N(C)C)ncn4)cc3[nH]2)c1)N1CCN(C(=O)CC(F)(F)F)CC1	FLT3 F691L/ITD	cell-free assay	competition with immobilised ligand	0.1 µM	42
O=C(c1ccc(Nc2ncc(Cl)c(-c3ccc(Cl)s3)n2)cc1)N1CCC(N2CCCC2)CC1	FLT3 R834Q	binding	competition with immobilised ligand	1 µM	5.3
CN(CCCC(F)(F)F)c1nccc(-c2cnn3ncccc23)n1	FLT3 R834Q	binding	–	1 µM	100
C=CC(=O)N1CCC(C(=O)NCC(=O)N2CCN(c3nc(-c4cnc(N)nc4C(F)F)nc(N4CCOCC4)n3)CC2)CC1	FLT3 N841I	binding	competition with immobilised ligand	1 µM	100
COc1cnc(Nc2cccc(S(N)(=O)=O)c2)nc1N1CCN(c2ccccc2)C(=O)C1	FLT3	binding	competition with immobilised ligand	1 µM	97
O=C(c1ccc(Nc2nccc(-c3cc4ccccc4s3)n2)cc1)N1CCC(N2CCCC2)CC1	FLT3 autoinhibited	binding	competition with immobilised ligand	1 µM	64
O=C(Nc1c[nH]nc1C(=O)NC1CCNCC1)c1cc(F)cc(F)c1	FLT3 D835V	binding	competition with immobilised ligand	1 µM	100
O=C(c1ccc(Nc2ncc(Cl)c(-c3cc4ccccc4s3)n2)cc1)N1CCC(N2CCCC2)CC1	FLT3 N841I	binding	competition with immobilised ligand	1 µM	0
CCS(=O)(=O)c1cc2cc(C[C@](O)(CC(C)(C)c3ccc(F)cc3C(N)=O)C(F)(F)F)[nH]c2cn1	FLT3 N841I	cell-free assay	competition with immobilised ligand	1 µM	93
COc1ncc2cc3ccccc3nc2c1C#N	FLT3 K663Q	cell-free assay	competition with immobilised ligand	5 µM	97
c1cnn2ncc(-c3ccnc(N4CCC45COC5)n3)c2c1	FLT3	binding	–	1 µM	85
Nc1ncc2c(n1)-c1c([nH]c3ccc(C#CC4CC4)cc13)CCCC2	FLT3 autoinhibited	binding	competition with immobilised ligand	1 µM	82
Cc1cnn2ncc(-c3ccnc(N(C)C)n3)c2c1	FLT3 D835V	binding	–	1 µM	66
c1ccc(N2CCN(Cc3nc4ccccc4[nH]3)CC2)nc1	FLT3 ITD	binding	competition with immobilised ligand	1 µM	100
CNC(=O)[C@@H]1CC[C@@H](n2c(-c3ccc4cnccc4c3)nc3ccc(C(=O)NCc4cccc(C(N)=O)c4)cc32)C1	FLT3 D835H	binding	competition with immobilised ligand	1 µM	100
CN(C)c1ncnc(-c2ccc3nc(Nc4cc(CN5CCN(C(=O)CC(F)(F)F)CC5)ccn4)[nH]c3c2)c1Cl	FLT3 D835Y	cell-free assay	competition with immobilised ligand	1 µM	38

SMILES	target	effect on	technique	tested at	remaining binding [%]
c1cncc(-c2cccc(Nc3nccc(NC4CCCCC4)n3)c2)c1	FLT3	binding	competition with immobilised ligand	10 µM	0.35
C[C@@H]1CN(c2cc(-c3n[nH]c4ccc(OC5(C)CC5)cc34)ncn2)C[C@H](C)O1	FLT3 K663Q	cell-free assay	competition with immobilised ligand	0.1 µM	100
O=C(NCC1CCOCC1)c1n[nH]cc1NC(=O)c1c(F)cccc1F	FLT3 K663Q	binding	competition with immobilised ligand	1 µM	91
O=C(NCCCN1CCOCC1)c1ccc(Nc2nccc(-c3cc4ccccc4s3)n2)cc1	FLT3 F691L/ITD	binding	competition with immobilised ligand	1 µM	37
C[C@H]1CCN(c2nccc(-c3cnn4ncccc34)n2)C1	FLT3 autoinhibited	binding	–	1 µM	72
C[C@@H](c1ccc(-n2cnc3c(N)ncnc32)cc1)N1CCc2nn(C)c(Cc3ccccc3)c2C1=O	FLT3 D835H	binding	competition with immobilised ligand	0.1 µM	94
Cc1nccc(COC(=O)N2C[C@@H]3[C@@H](CNC(=O)c4ccc5[nH]nnc5c4)[C@@H]3C2)n1	FLT3 autoinhibited	cell-free assay	competition with immobilised ligand	1 µM	93
O=C(NCCCN1CCOCC1)c1ccc(Nc2ncc(Cl)c(-c3ccc(Cl)s3)n2)cc1	Receptor-type tyrosine-protein kinase FLT3 (FLT3, Homo sapiens, UniProt P36888, D835V/ITD)	binding	competition with immobilised ligand	1 µM	1.8
CN(C)c1nccc(-c2cnn3ncccc23)n1	FLT3 K663Q	binding	–	1 µM	100
CNCc1ccccc1-c1csc([C@@H](C)Nc2nc(C)nc3cc(OC)c(OC)cc23)c1	FLT3 ITD	cell-free assay	competition with immobilised ligand	1 µM	89
CN(C)c1ncc(F)c(-c2cnn3ncccc23)n1	FLT3	binding	–	1 µM	100
Cc1cnc(Nc2ccc(C(=O)N3CCC(N4CCCC4)CC3)cc2)nc1-c1cc2ccccc2s1	FLT3 D835V	binding	competition with immobilised ligand	1 µM	0.6
COc1cnc(Nc2cccc(S(N)(=O)=O)c2)nc1N1CCN(c2ccccc2)CC1	FLT3 autoinhibited	binding	competition with immobilised ligand	1 µM	91
O=C1NC(c2ccccn2)Sc2ccccc21 (stereo not shown)	FLT3 D835Y	cell-free assay	competition with immobilised ligand	1 µM	86
N[C@@H]1CCN(c2nccc(-c3cnn4ncccc34)n2)C1	FLT3	binding	–	1 µM	100
